CXCR6 block – CXCR6 (human) receptor inhibition | O00574 | CHO-K1 PathHunter CXCR6 beta-arrestin, luminescence | inhibition, % at 20 µM | 0.36% of 360,000 active | AID 602244; in the data active = inhibition above about 34%, passing the limit was not always enough;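 also: antagonist mode with CXCL16 agonist at 10 nM final; 0% = 10 nM CXCL16 with DMSO and 100% = unstimulated wells without agonist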
Target sequence (O00574 whole entry, looked up): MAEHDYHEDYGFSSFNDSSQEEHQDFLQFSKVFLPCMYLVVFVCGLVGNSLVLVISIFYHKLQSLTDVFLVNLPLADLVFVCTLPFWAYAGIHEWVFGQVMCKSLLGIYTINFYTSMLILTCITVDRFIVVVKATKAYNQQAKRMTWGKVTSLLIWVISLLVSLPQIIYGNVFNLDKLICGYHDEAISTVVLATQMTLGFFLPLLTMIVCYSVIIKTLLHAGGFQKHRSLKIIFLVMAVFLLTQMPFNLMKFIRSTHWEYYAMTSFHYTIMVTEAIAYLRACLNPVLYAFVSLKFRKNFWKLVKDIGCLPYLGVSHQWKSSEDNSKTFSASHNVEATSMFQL
EBI2 block – antagonists of human EBI2 receptor; inhibition, % at 5 µM; 0.81% of 360,000 active; EBI2 beta-arrestin recruitment, luminescence, 7a,25-OHC stimulated; AID 651636; in the data active = inhibition above about 38%;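 also: enzyme fragment complementation signal reports receptor beta-arrestin coupling in cells; 0% = agonist plus DMSO wells and 100% = wells without agonist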
CCR6 antag – CCR6 (human) receptor antagonism; P51684; CHO-K1 CCR6 PathHunter beta-arrestin, luminescence, CCL20-stimulated; inhibition, % at 20 µM; 0.49% of 340,000 active; AID 493098;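 active = compounds whose inhibition of the agonist-driven luminescence signal at 20 µM reaches about 50%, limit read from the data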;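 also: cells stimulated with CCL20 at 14 nM final; plate controls were DMSO with CCL20 for no effect and DMSO without agonist for full effect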
APJ antag – antagonists of human APJ apelin receptor; CHO-K1 APJ beta-arrestin complementation, luminescence; inhibition, % at 20 µM; 0.32% of 330,000 active; AID 2521;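 active = inhibition above about 40% at 20 µM, limit read from the data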;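 also: cells challenged with 10 nM apelin-13 agonist together with compound; plate controls were apelin-13 plus DMSO wells for no effect and DMSO wells lacking apelin-13 for full effect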
APJ ag – APJ receptor agonism; P35414; CHO-K1 APJ PathHunter beta-arrestin, luminescence; 0% DMSO wells, 100% apelin; activation, % at 20 µM; 0.11% of 330,000 active; AID 2520;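 active = activation more than six SD over the plate average, tested at 20 µM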;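 also: 0% = DMSO alone and 100% = apelin-13 at 10 nM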
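Assay system – PathHunter CHO-K1 APJ (AGTRL-1) beta-arrestin reporter cells · Compound – one dose, 20 µM compound, 1% DMSO · Timing – compound 90 min 25 °C, reagent 1 h · Measured by – luminescence from split beta-galactosidase complementation, Galacton Star/Emerald II substrate · Measure – beta-arrestin recruitment to APJ as agonist activity, luminescent signal · Benchmarks – DMSO vs Apelin-13 10 nM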
APJ antag confirm – APJ receptor antagonism confirmation | shares compounds with APJ antag | APJ beta-arrestin recruitment, luminescence, antagonist mode | inhibition, % at 20 µM | 66% of 950 active; in the data active = inhibition above about 50%
* hit, by the source's call; / = no result shown. Hits are enriched below; roughly 1.5% of the tested compounds scored in any of these assays.

SMILES	CXCR6 block	EBI2 block	CCR6 antag	APJ antag	APJ ag	APJ antag confirm
N#CC(c1ccc(Cl)cc1)c1ccc2c(C(F)(F)F)cc(C(F)(F)F)nc2n1 (configuration not stated)	45.0*	4.1	56.3*	46.7*	-6.0	75.9*
CCCn1c(N)c(C(=O)CSc2ncn[nH]2)c(=O)n(C)c1=O	-5.7	-5.7	6.8	11.0	-0.6	/
COCC(=O)N1CCC(Oc2cccc(C(=O)NCc3ccccn3)c2)CC1	-4.2	-5.7	-0.1	42.8*	-3.0	-5.0
N#Cc1cnn2c3c(cnc12)C(=O)N1CCc2ccccc2C1C3 (configuration not stated)	11.9	8.9	29.1	47.6*	-6.0	29.1
CCN1C(=O)C(=Cc2cccc(OC)c2Oc2ccc([N+](=O)[O-])cc2[N+](=O)[O-])SC1=S	42.5*	14.0	60.1*	50.2*	-7.2	70.6*
COc1ccc(-c2cc(-c3ccccc3)nc(NN)n2)cc1OC	43.0*	13.2	86.5*	57.2*	-12.9	129.2*
O=C(c1[nH]c(C(F)(F)F)nc1-c1ccccc1)N1CCN(Cc2c(F)cccc2Cl)CC1	-2.8	0.7	/	/	/	/
Cc1cc(C)n(CCc2nc(-c3ccco3)cs2)n1	6.9	-4.9	17.7	56.0*	-11.2	19.9
COc1ccc(OCC(=O)N2CCc3ccccc3C2)cc1	0.8	9.8	-1.2	-10.0	-0.5	/
Cc1cc(NC(=O)CN2CC(C)OC(C)C2)n(-c2nc3ccccc3s2)n1 (configuration not stated)	4.5	18.0	8.4	20.8	-1.5	/
CN(C)S(=O)(=O)c1ccc2c(c1)/C(=C/c1cc3c([nH]1)CCCC3)C(=O)N2	12.6	49.5*	21.5	40.1*	-5.5	22.8
O=C1NC(Cc2ccccc2)c2nc3cc(Cl)ccc3c(=O)n2-c2cc(Cl)ccc21 (configuration not stated)	/	/	/	1.2	-2.8	/
O=c1[nH]c(CN2CCN(C/C=C/c3ccccc3)CC2)nc2ccccc12	-1.3	21.0	13.2	9.8	2.8	/
O=C(Cc1coc(-c2ccc(F)cc2)n1)NC1CCCCC1	1.4	0.9	4.8	60.5*	-2.9	20.1
CC1(C(=O)NCc2cccs2)Cc2c(-c3cccc(C(F)(F)F)c3)ccnc2O1 (configuration not stated)	4.2	12.2	/	/	/	/
COc1cc2cc(C(=O)N3CCN(Cc4ccc5c(c4)OCO5)CC3)[nH]c2cc1OC	4.4	13.3	9.7	-7.1	1.8	/
COc1ccc(OC)c(N(CCN2C(=O)c3ccccc3C2=O)C(=O)CCl)c1	5.0	-1.5	/	/	/	/
C[C@H]1COc2cc(N3CCC[C@H]3CO)ccc2S(=O)(=O)N1	-0.6	-11.0	/	/	/	/
COc1ccccc1N1CCN(C(=O)c2c(C)cc(=O)oc2C)CC1	-1.9	1.4	16.4	56.7*	-2.4	19.4
CCn1nc(C)cc1-c1nnc(Sc2ncc([N+](=O)[O-])s2)n1C	84.3*	25.1	96.6*	57.1*	2.9	65.1*
COCCNc1nc(Oc2cncc(Cl)c2)c2sccc2n1	-0.6	-7.6	/	/	/	/
Cc1nn(Cc2ccc(Cl)cc2)c(C)c1NC(=O)C1CC=CCC1C(=O)O (configuration not stated)	-0.8	-9.1	20.3	50.2*	-2.2	32.7
CC1(C(=O)NC2CCCC2)CCC(=O)N1CCCn1ccnc1 (configuration not stated)	-3.4	-9.0	/	/	/	/
COc1ccc(-c2cc(C(=O)N3CCN(c4ccccc4OC)CC3)no2)cc1OC	1.7	7.6	-7.6	-1.8	-1.9	/
CN(Cc1ccccc1)C(=O)Cn1nnc(-c2ccccc2)c1COc1ccc2ccccc2c1	4.8	22.1	/	/	/	/
SMILES	CXCR6 block	EBI2 block	CCR6 antag	APJ antag	APJ ag	APJ antag confirm
C=C1C[C@@H]2C[C@@H]2CN(S(=O)(=O)c2ccc(C)cc2)[C@@H]1COCc1ccccc1	-7.8	2.0	/	/	/	/
Cn1c(=O)c2c(nc(N3CCNCC3)n2Cc2cccc3ccccc23)n(C)c1=O	47.1*	35.0	61.6*	57.0*	-17.4	99.4*
Cc1ccc(S(=O)(=O)N/N=C/c2ccc3nccnc3c2)cc1	17.7	10.5	55.9*	57.7*	-11.5	88.1*
Cc1cccc(C)c1NC(=O)C1(C)CSCC(=O)N1C1CCN(Cc2ccccc2)CC1 (configuration not stated)	/	-3.3	/	/	/	/
CC(=NNC(=S)N1CCCCC1)c1ccccn1	-16.9	-9.6	/	/	/	/
O=C1Nc2ccccc2C1=Nc1cccc(Cl)c1	6.2	6.1	7.0	12.2	0.1	/
CC(=O)Nc1ccc(Nc2ncnc3ccccc23)cc1	/	/	/	42.7*	-2.5	9.5
Cc1nc(Cl)cc(CS(=O)(=O)c2ccc(Cl)cc2)n1	0.6	-14.9	-10.3	13.7	-3.1	/
CCn1c(-c2ccccc2)ccc(C#N)c1=O	0.2	4.5	5.2	49.9*	-1.4	47.4
Cc1ccc(NC(=O)c2cc(C(C)(C)C)nn2Cc2ccccc2)cc1	-0.8	7.8	-11.6	5.6	4.5	/
Fc1ccc(NC(=S)Nc2ccc(Cl)cc2Cl)cc1	/	/	12.8	57.3*	-1.6	62.6*
Cc1ccc(Cn2c(SCC(=O)N3CC(=O)Nc4ccccc43)nc3ccccc3c2=O)cc1	7.9	12.8	-3.8	-6.0	0.7	/
COc1ccccc1N1CC(C(=O)Nc2ccc(S(=O)(=O)N3CCCC3)cc2)CC1=O (configuration not stated)	-1.9	-7.8	-3.1	2.7	-0.6	/
COc1ccc(C(=O)/C=C/C(=O)N(Cc2ccccc2)C(C(=O)NC2CCCCC2)c2ccncc2)c(O)c1 (configuration not stated)	13.2	7.7	3.6	9.1	-5.5	/
O=C(N/N=C/c1cc(Br)cc([N+](=O)[O-])c1O)c1ccc(NC(=O)c2ccc(F)cc2)cc1	28.3	17.9	69.4*	49.3*	-9.1	86.0*
Cc1ccccc1NC(=S)NC(=O)c1cncc(Br)c1	24.6	-16.0	49.7	24.2	-5.8	/
CC1=NN(c2ccc(C(=O)OC(C)C)cc2)C(=O)/C1=C\C=C\c1ccco1	12.6	2.9	-8.3	57.3*	-1.5	51.0*
Cc1ccccc1OCC(=O)N/N=C/c1cc2ccccc2nc1Cl	-17.1	30.0	10.5	-8.8	5.1	/
CCOC(=O)C1CCCN(C(=O)/C=C/c2cc(OC)c(OC)c(OC)c2)C1 (configuration not stated)	-3.2	5.5	-3.3	2.4	-4.7	/
c1ccc(-c2nc(-c3ccco3)cs2)nc1	10.7	-4.2	15.5	53.3*	-10.9	27.4
NNC(=S)NC1CC2CC1C1C=CCC21 (configuration not stated)	24.3	2.9	32.5	25.9	-11.3	/
O=C(Cn1nnc2ccccc21)OCC(=O)c1ccc(Cl)c(Cl)c1	25.4	12.6	72.9*	90.8*	-8.9	110.9*
CCOc1cccc(/C=C/c2ccc3cccc(O)c3n2)c1OC	24.1	13.0	30.9	43.0*	-9.1	72.0*
CCOC(=O)c1cnc(Nc2nc3ccccc3o2)nc1CSC(=S)N(CC)CC	17.5	26.0	43.9	46.1*	-7.5	8.0
CC(C)C(NC(=O)C1CCCCC1)C(=O)NCc1ccccn1 (configuration not stated)	2.5	2.5	0.7	14.3	-3.7	/

Source: PubChem (Sanford-Burnham Center for Chemical Genomics)
